System: MS2 coat protein
Assay: apparent Kd, MS2 coat protein; higher = weaker binding; RNA-MaP array; FMN 200 µM where present
Summary of the method: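 Stalled E. coli RNA polymerase transcribed the designs on Illumina sequencing-chip clusters. SNAP-549-labelled MS2 coat protein was titrated from 0.7 or 1.5 nM, doubling to 3 µM, without and then with constant ligand, in 100 mM Tris-HCl pH 7.5, 80 mM KCl, 4 mM MgCl2, BSA, DTT, yeast tRNA and Tween-20. Per-cluster binding curves were fitted to green signal normalised to red-channel RNA signal and control-cluster median Fmax. The apparent Kd is the median of the filtered fits.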

[1] = designed as: ON switch for flavin mononucleotide, no ligand
[2] = ligand present: flavin mononucleotide, designed as: ON switch for flavin mononucleotide
[3] = designed as: OFF switch for flavin mononucleotide, no ligand
[4] = ligand present: flavin mononucleotide, designed as: OFF switch for flavin mononucleotide

Row | Sequence | apparent Kd [1] [nM] | apparent Kd [2] [nM] | apparent Kd [3] [nM] | apparent Kd [4] [nM]
1 | AGUUUAUAUCGAGGAUAUAAGUCUAGGACAUGAGGAUCACCCAUGUAUGUCUUAGAAGGCGAUAUAAACAGCCUGUUACAGGCA | 31.5 | 7.04 | – | –
2 | AACAGCACAGGAUAUACAUGAGGAUCACCCAUGUGAGAAUUAAGUGGCGUACCACAAAGUAGAAGGGUGCUGGA | – | – | 37.1 | 286
3 | UUUCCUGAAGGAUAUUAAGAGCCAGACAUGAGGAUCACCCAUGUUCCUACAACGAACCUCUAAGAAGGUCAGGGCU | – | – | 20.9 | 21
4 | CCCGGGUUUGUGAGGAUAUGCCCGGGUAAACCCGGGUAGAAGGCACAUGAGGAUCACCCAUGUAAGGGCCCGGG | – | – | 16.7 | 17
5 | UGUUGUAUUACAGGAUAUCUAUUAUUUUUGUUUAGAGAAGGGUAUUCACAUGAGGAUCACCCAUGUAUAUACGAGGAAGUUGUG | 53.5 | 61.8 | – | –
6 | AUCGUGCAGCUUUGCUGUACGCGUACAUGAGGAUCACCCAUGUAGGAUAUGGUAGGCUUUGCUUACUAGAAGGAUAGUGUGAUC | – | – | 106 | 33.2
7 | CUUGCGCGCUCGCCACUUUUCCCACAUGAGGAUCACCCAUGUCAGGAUAUACGUACCGAAAUGGCGUAGAAGGGACACGGGUUA | – | – | 166 | 131
8 | GGAAAUCAUGUAGGAUAUGCAUGGCGAAGCUACGCAGAAGGACAUGAGGAUCACCCAUGUUAUAGCGUUCGAGAAAGGAUGCAA | – | – | 20.1 | 87.9
9 | UCGUGUUAUACAGGAUAUGUUUAGGUAUAAUCAUUCAGUUAUUAAUUAAUGACAGAAGGGUAAACAUGAGGAUCACCCAUGUCA | – | – | 179 | 121
10 | GGCUUGCAGCUAGGAUAUGGGCGAUCACAUGAGGAUCACCCAUGUCAACAUCAAAACAAGAUUAACCAGAAGGAGCCGCGGGUU | 50.6 | 153 | – | –
11 | GUCCGGCGUGUAGGAUAUGGAUCCGAUUAGGAUCCAGAAGGACAUGAGGAUCACCCAUGUACAUGUAAACAGUCAUCACCGGAA | – | – | 9.2 | 57.7
12 | AUCAGCUCGUCAGGAUAUACGUCACUGCUUCGGCAGUGUAAUAAAAUAACAUGAGGAUCACCCAUGUAGAAGGGACGAGCUGAU | – | – | 5.93 | 6.13
13 | GUAUGAGCGAUAGGAUAUACUGGGAUUGAAUGGGUAGAAGGAUUUCUAGUGGGAAAGACAUGAGGAUCACCCAUGUCGCGGACC | 37.9 | 35.4 | – | –
14 | GCACAGGCAGGAUAUACAUGAGGAUCACCCAUGUGACCCUUGAAGUACUCGCGUACUCGUAGAAGGGCCUGUGC | – | – | 177 | 302
15 | UCGCGGUGAGGAUAUAGGUCAAUGCAGGGUCACCAGAUUGCCUAGAAGGCACAUGAGGAUCACCCAUGUGGUAG | – | – | 49 | 157
16 | AUCAGCUCGUGAGGAUAUACAUCACUGCUUCGGCAGUGUGGUAAGGUCACAUGAGGAUCACCCAUGUAGAAGGCACGAGCUGAU | – | – | 13.1 | 279
17 | AUUUAUCUAGGAUAUACAUGAGGAUCACCCAUGUUGAAGCGUAGGUACCUUUCCGAAUGUAGAAGGAGAGCACC | – | – | 19.9 | 22.2
18 | UGAUAGGACAGAGGAUAUGCUGAUAGGAUCUACUAUCGAAGAAUCCUCACAUGAGGAUCACCCAUGUAGAAGGCUGUCCUAUCU | – | – | 12 | 143
19 | CGCCUCGUGUCGAACAUGAGGAUCACCCAUGUAAUGGGCACCGAGGAUAUCCCGCUGGCGUUAUGGGAGAAGGCGGUGGAUUUA | – | – | 45 | 131
20 | GCUGCAUAGGCAGGAUAUGCAAAAGCAGAUGCAAAGCAUCUGCAAGAAACAUGAGGAUCACCCAUGUAGAAGGGCCUGUGCAGU | – | – | 21.4 | 20.2
21 | AUAUUCUAGAUAGGAUAUACUGAGGUUGAAUGGGUAGAAGGAUCGUGAGAGUGGACUACAUGAGGAUCACCCAUGUUGUUUAUU | 61.6 | 59 | – | –
22 | CCAGAGGAGUAGGAUAUAGGCCGCCAUCGGCGCCUAGAAGGGCUCACAUGAGGAUCACCCAUGUGAUGUUAGUU | – | – | 17.5 | 20
23 | CUUAUGUGAGGAUAUCAGUAGUAAUACAAUAGUAUUACUACUGAGAAGGCACAUGAGGAUCACCCAUGUUCCUU | – | – | 28.1 | 131
24 | AAUAUAGAGCUGGAAAUAAAACUCACAUGAGGAUCACCCAUGUAGGAUAUCAGCACGAUAAGUGCUGAGAAGGACAUCCAGCUC | – | – | 15.2 | 15.2
25 | UUUGUACAUGAGGAUCACCCAUGUGAGGAUAUGCUUUAUUAUUAUUAUUAUUAUUAUUGCAGAAGGCACGUUGU | – | – | 69.7 | 98.2
26 | UUGGAGUACGUAGGAUAUGUAGGAUAUUCCUACAUGAGGAUCACCCAUGUUAGCAUGGAAGAAGGACAGAAGGACGUGCUCCAU | 1120 | 15.1 | – | –
27 | UUACUCAUGUAAGGAUAUGCAGCCGUUUCGGCUGCAGAAGGUACUAUAAUACAUGAGGAUCACCCAUGUCUUUUUAAUUUGUAC | 35.7 | 23.1 | – | –
28 | GCAUGCAUAGCGAUAUGAUCGAGAGAUCAUGUCGCUAAAUUUAGAAGGACAUGAGGAUCACCCAUGUAGGAUAUGGGAGCAUGA | 44.6 | 11.5 | – | –

Row | Sequence | apparent Kd [1] [nM] | apparent Kd [2] [nM] | apparent Kd [3] [nM] | apparent Kd [4] [nM]
29 | UGAUACAUGAGGGUCUCCCAUGACAUGAGGAUCACCCAUGUGCAGGAUAUACGUGUGAUGAUAUAGUAGAAGGGCAGUCUAUGU | – | – | 449 | 537
30 | GUGACUUAUAGAGGAUAUUGACAUGAGGAUCACCCAUGUAUUUGGGAGUGUUCACUGAAUUCUUACGAGAAGGCUAUAAGACAC | – | – | 229 | 224
31 | AAAAAGUGAGGAUAUACAUGAGGAUCACCCAUGUGAAAUCGGAAAAAAAAGGAAAAAAGUAGAAGGCACAAAAA | – | – | 24.2 | 24.3
32 | AGGCACAUCGGAGGAUAUCAUGUAAAUACAUGAGGAUCACCCAUGUCGAUGGAGACAUCGGAGAUUGAGAAGGCCGAUGUACCG | 175 | 8.44 | – | –
33 | UUUUAACAUGAGGAUCACCCAUGUGAGGAUAUCGAAAUUUAUAUUUAUAUUUAUAAAACGAGAAGGCACAUUUU | – | – | 103 | 119
34 | GUAUGGAGUACAGGAUAUGUAAGUUUUAAGUGUAUUGGUUAUUACUUAAUUACAGAAGGGUAUUACAUGAGGAUCACCCAUGUA | 12.8 | 9.5 | – | –
35 | CAUUAGCGAGGAUAUACAUGAGGAUCACCCAUGUGAUCCUAAGGCUGAUCAAGCCUAUGUAGAAGGCGCAAAUC | – | – | 593 | 83.6
36 | AAUCGGGAGCAGAAGGCAUGUAAUAAGACAUGAGGAUCACCCAUGUAGUUAAGGCGAAAGCCGCAUGAGGAUAUGCUCCCGUAA | 5.26 | 4.99 | – | –
37 | GGAUAGGACAGAGGAUAUACGUGCUAGAGAUACUAGCAAAAUUUCCUCACAUGAGGAUCACCCAUGUAGAAGGCUGUCCUAUCC | – | – | 18.5 | 435
38 | CGGUUACAAGGAUAUACAUGAGGAUCACCCAUGUCUCUCCGGGCGGAUCGAUAAUUUUGUAGAAGGUGUAAGGG | – | – | 24.5 | 63.7
39 | AGCUGGUGACAGCAUCCAUCAAAACAUGAGGAUCACCCAUGUAGAAGGCUGUACGGUUACCGUACAGAGGAUAUACAAUGAUGC | – | – | 13.8 | 31.8
40 | AGAACAUGAGGAUCACCCAUGUAAAGAUCGGUUAAUAAGGGUGAGGAUAUGCUUAAAAUAAGGUAGCAGAAGGUACUUGGUACA | 247 | 345 | – | –
41 | CGGCUGCUACGCCAGCUCGACGCACAGGAUAUGCUGUUACAUGAGGAUCACCCAUGUGGCCAAGAGCAGAAGGGUGAUUCGCGA | 33.6 | 35 | – | –
42 | GACGGGAAUGAGAAGGGUCACAUGAGGAUCACCCAUGUGCUCUUCGCCGUGACAGGAUAUCAUUGCCGCCAGGUUAGAUUUUUG | – | – | 7.87 | 22.3
43 | GGUACUCAAAGAGUACCAAUACGAACAUGAGGAUCACCCAUGUAGGAUAUGCAAAAGCCGGAGUAGCAGAAGGACAUGUGCCUA | – | – | 12.6 | 46.4
44 | CCGCAAAUGGAGGAUAUCGUAUCGGAUACGAUACGAGAAGGCUAUACAUGAGGAUCACCCAUGUGUCCUAGCGG | – | – | 13.5 | 18.3
45 | AAAUUGCUAGAGGAUAUCGGAUAGGAUCUAUCGCGAGAAGGUUGGACAUGAGGAUCACCCAUGUUCUGUUGGGA | – | – | 24.4 | 26.1
46 | CCGAAUAUGCAGGAUAUCGUAUCGGAAACGAUACGAGAAGGGCAAACAUGAGGAUCACCCAUGUUCCUUAACGG | – | – | 18.6 | 20.2
47 | AUAUAUACCCAGAAGGUGCCAGCGAGAGCUGCACAUGAGGAUCACCCAUGUUGUCGGUGACGACGCAAGGAUAUGGGUAUAUAU | 25.2 | 7.86 | – | –
48 | UUGUUGUCAGGAUAUCGUUAAUUUAAUUGUUUGUAUUAGUUCGAGAAGGGACAUGAGGAUCACCCAUGUUUGUU | – | – | 34.5 | 73.5
49 | UUCAGCUUGACAGGAUAUACAUGUCAGCGAAAGCUGACUAUCUUAAUAACAUGAGGAUCACCCAUGUAGAAGGGUCGAGCUGAA | – | – | 16.4 | 25.6
50 | GAGCGAAAGCUCAAUGUCGAUAGCAGAAGGACAUCCAACAACAUGAAAACAUGAGGAUCACCCAUGUAGGAUAUGCUAUCGACU | – | – | 6.8 | 7.4
51 | GGAUAGGACAGAGGAUAUACGUGCUAGGGAUACUAGCAAAAUUUCCUCACAUGAGGAUCACCCAUGUAGAAGGCUGUCCUAUCG | – | – | 16.1 | 416
52 | AUGCUAGUGUGAGGAUAUCAACAUGAGGAUCACCCAUGUUGGAAGUACACGACAUGCGGUACAUUUGAGAAGGUACAUUAGCAU | – | – | 58.2 | 108
53 | CAUAUGUGCGGAGGAUAUGGGUGAAUCGGAUCGACAUGAGGAUCACCCAUGUAGCUCUUUGGCAUCUAGAAGGCCGGAUGAACG | 25.9 | 111 | – | –
54 | ACUGCAUAGUCAGGAUAUGCAAAAGCAGACUCAAAGAGUCUGAACAACACAUGAGGAUCACCCAUGUAGAAGGGACUGUGCAGU | – | – | 18.3 | 18
55 | AAUGGGCACCAGAAGGACAUGAGGAUCACCCAUGUAGGAUAUGGGCGUUGAAGAUGUCUGAUCGAGUUGCUGGAAAGAUAUGGG | 311 | 73.4 | – | –
